Assay results from ChEMBL document CHEMBL1134537, “Potent dibasic GPIIb/IIIa antagonists with reduced prolongation of bleeding time: synthesis and pharmacological evaluation of 2-oxopiperazine derivatives” (J Med Chem, 2001).

Columns and labels:
Type in all cases: functional
Cavia porcellus [1] = assay: Effect on bleeding time when a dose of 9.0 ug/kg/min was administered to guinea pig
Summary of the method: (§1)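 Male guinea pigs (250–400 g) received continuous iv infusion of compound in 0.9% saline, with vehicle for controls. Template BT was taken 90 min after infusion start under pentobarbital (25 mg/kg ip), with hind limb shaved the day before and a pressure cuff proximal to the site. Each animal's value is the mean of two cuts; mean ± SE, n = 3. The cut-off is 900 s.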

Cavia porcellus [2] = species on record: Cavia porcellus; assay: In vitro inhibition of ADP induced aggregation in guinea pig platelets
Summary of the method: (§2)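 Guinea pig blood was taken by aortic puncture under pentobarbital into 3.15% citrate (1:10). PRP was adjusted to 4 × 10^5 platelets/μL and prewarmed 2 min at 37 °C with compound, stirred. Aggregation was induced with ADP (0.8–1 μM) and read as the change in light transmittance. IC50 with 95% CI.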

[3] = Dose ratio for dose causing prolongation of bleeding time to 3 times the basel value vs ID50 value of ex-vivo ADP-induced platelet aggregation.
Summary of the method: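 Template bleeding time and ex vivo ADP aggregation measured in male guinea pigs 90 min after starting continuous iv infusion in 0.9% saline. BT(×3) is the dose prolonging BT to 3 times basal. The ratio is BT(×3) dose divided by the ex vivo ID50 dose.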

Cavia porcellus [4] = species on record: Cavia porcellus; assay: Ex vivo inhibition of ADP induced aggregation in guinea pig platelets
Summary of the method: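 Male guinea pigs (250–400 g) were given a continuous iv infusion in 0.9% saline, with vehicle for controls. At 90 min, citrated blood was drawn from the abdominal aorta under anesthesia and PRP was prepared. Aggregation was induced with submaximal ADP and read by light transmittance. ID50 in μg/kg/min with 95% CI, n = 2–5.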

Cavia porcellus [5] = species on record: Cavia porcellus; assay: In vitro effect on ADP induced platelet aggregation in guinea pig platelet rich plasma; summary of the method: as §2
Homo sapiens [6] = species on record: Homo sapiens; assay: In vitro effect on ADP induced platelet aggregation in human platelet rich plasma
Summary of the method: (§3)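 Human blood was collected into 3.8% citrate (1:10). PRP was adjusted to 3 × 10^5 platelets/μL and preincubated 2 min at 37 °C with compound, stirred at 1000 rpm. ADP (1–10 μM) was then added and light-transmittance aggregometry recorded. IC50 with 95% CI, n = 4.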

Homo sapiens [7] = species on record: Homo sapiens; assay: In vitro effect on ADP induced human platelet aggregation; summary of the method: as §3
Homo sapiens [8] = species on record: Homo sapiens; assay: In vitro effect on PAF induced human platelet aggregation
Summary of the method: (§4)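 Human citrated (3.8%) PRP adjusted to 3 × 10^5 platelets/μL was stirred and prewarmed 2 min at 37 °C with compound. Submaximal agonist was added (PAF, TRAP or collagen) and aggregation recorded as the change in light transmittance.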

Homo sapiens [9] = species on record: Homo sapiens; assay: In vitro effect on TRAP induced human platelet aggregation; summary of the method: as §4
Homo sapiens [10] = species on record: Homo sapiens; assay: In vitro effect on collagen induced human platelet aggregation; summary of the method: as §4
[11] = In vitro effect on ADP induced platelet aggregation in monkey platelet rich plasma; conditions: Cercopithecidae
Summary of the method: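 Monkey blood was drawn into 3.8% citrate (1:10). PRP at 3 × 10^5 platelets/μL was warmed 2 min at 37 °C with compound under stirring. Aggregation was triggered by ADP (30–40 μM) and measured by light transmittance. IC50 with 95% CI, n = 4.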

Cavia porcellus [12] = assay: Effect on bleeding time when a dose of 10 ug/kg/min was administered to guinea pig; summary of the method: as §1
Cavia porcellus [13] = assay: Effect on bleeding time when a dose of 6.0 ug/kg/min was administered to guinea pig; summary of the method: as §1
Cavia porcellus [14] = assay: Effect on bleeding time when a dose of 4.0 ug/kg/min was administered to guinea pig; summary of the method: as §1
Cavia porcellus [15] = assay: Effect on bleeding time when a dose of 8.0 ug/kg/min was administered to guinea pig; summary of the method: as §1
Cavia porcellus [16] = assay: Effect on bleeding time when a dose of 6.5 ug/kg/min was administered to guinea pig; summary of the method: as §1
Cavia porcellus [17] = assay: Effect on bleeding time when a dose of 2.2 ug/kg/min was administered to guinea pig; summary of the method: as §1
Cavia porcellus [18] = assay: Effect on bleeding time when a dose of 4 ug/kg/min was administered to guinea pig; summary of the method: as §1
Cavia porcellus [19] = assay: Effect on bleeding time when a dose of 0.9 ug/kg/min was administered to guinea pig; summary of the method: as §1
Cavia porcellus [20] = assay: Effect on bleeding time when a dose of 1.4 ug/kg/min was administered to guinea pig; summary of the method: as §1
Cavia porcellus [21] = assay: Effect on bleeding time when a dose of 2.5 ug/kg/min was administered to guinea pig; summary of the method: as §1
Cavia porcellus [22] = assay: Effect on bleeding time when a dose of 2 ug/kg/min was administered to guinea pig; summary of the method: as §1
Cavia porcellus [23] = assay: Effect on bleeding time when a dose of 5 ug/kg/min was administered to guinea pig; summary of the method: as §1
Cavia porcellus [24] = assay: Effect on bleeding time when a dose of 5.0 ug/kg/min was administered to guinea pig; summary of the method: as §1
Cavia porcellus [25] = assay: Effect on bleeding time when a dose of 0.2 ug/kg/min was administered to guinea pig; summary of the method: as §1
Cavia porcellus [26] = assay: Effect on bleeding time when a dose of 3.0 ug/kg/min was administered to guinea pig; summary of the method: as §1

Row | IC50 (Cavia porcellus [2]) | SMILES | Dissociation ratio [3] | ID50 (Cavia porcellus [4]) | other results
1 | 51 nM | N=C(N)Nc1ccc(C(=O)NCCC[C@H]2C(=O)N(CC(=O)O)CCN2C(=O)CNC(=O)c2ccc(NC(=N)N)cc2)cc1 | >33 | 0.18 µg/min/kg | BT (Cavia porcellus [13]): 510; IC50 (Cavia porcellus [5]): 51 nM; IC50 (Homo sapiens [6]): 31 nM; IC50 (Homo sapiens [7]): 31 nM; IC50 (Homo sapiens [8]): 30 nM; IC50 (Homo sapiens [9]): 91 nM; IC50 (Homo sapiens [10]): 59 nM; IC50 [11]: 79 nM
2 | 120 nM | N=C(N)c1ccc(C(=O)NCC(=O)N2CCN(CC(=O)O)C(=O)[C@@H]2CNC(=O)c2ccc(C(=N)N)cc2)cc1 | <6 | 0.72 µg/min/kg | BT (Cavia porcellus [14]): >900
3 | 190 nM | N=C(N)c1ccc(C(=O)NCC[C@H]2C(=O)N(CC(=O)O)CCN2C(=O)CNC(=O)c2ccc(C(=N)N)cc2)cc1 | <9 | 0.91 µg/min/kg | BT (Cavia porcellus [15]): 800
4 | 37 nM | N=C(N)c1ccc(C(=O)NCCC[C@H]2C(=O)N(CC(=O)O)CCN2C(=O)CNC(=O)c2ccc(C(=N)N)cc2)cc1 | 12 | 0.19 µg/min/kg | BT (Cavia porcellus [17]): 660
5 | 57 nM | N=C(N)Cc1ccc(C(=O)NC[C@H]2C(=O)N(CC(=O)O)CCN2C(=O)CNC(=O)c2ccc(C(=N)N)cc2)cc1 | <10 | 0.42 µg/min/kg | BT (Cavia porcellus [18]): 760
6 | 67 nM | N=C(N)Cc1ccc(C(=O)NCCC[C@H]2C(=O)N(CC(=O)O)CCN2C(=O)CNC(=O)c2ccc(C(=N)N)cc2)cc1 | 10 | 0.41 µg/min/kg | BT (Cavia porcellus [14]): 620
7 | 150 nM | N=C(N)c1ccc(C(=O)NCCCC[C@H]2C(=O)N(CC(=O)O)CCN2C(=O)CNC(=O)c2ccc(C(=N)N)cc2)cc1 | 6 | 0.79 µg/min/kg | BT (Cavia porcellus [24]): 620

Second part, the compound before the results:

Row | SMILES | IC50 (Cavia porcellus [2]) | Dissociation ratio [3] | ID50 (Cavia porcellus [4]) | other results
8 | N=C(N)Nc1ccc(C(=O)NCC[C@H]2C(=O)N(CC(=O)O)CCN2C(=O)CNC(=O)c2ccc(NC(=N)N)cc2)cc1 | 97 nM | <10 | 0.88 µg/min/kg | BT (Cavia porcellus [1]): 800
9 | COC(=O)C[C@H]1C(=O)N(CC(=O)O)CCN1C(=O)CNC(=O)c1ccc(C(=N)N)cc1 | – | – | – | IC50 (Cavia porcellus [5]): 43 nM; IC50 (Homo sapiens [6]): 31 nM; IC50 (Homo sapiens [7]): 31 nM; IC50 (Homo sapiens [8]): 29 nM; IC50 (Homo sapiens [9]): 32 nM; IC50 (Homo sapiens [10]): 31 nM; IC50 [11]: 46 nM
10 | N=C(N)c1ccc(C(=O)NCC(=O)N2CCN(CC(=O)O)C(=O)[C@@H]2CCCNC(=O)CCCCCN)cc1 | 160 nM | <12 | 0.86 µg/min/kg | BT (Cavia porcellus [12]): 780
11 | N=C(N)Nc1ccc(C(=O)NC[C@H]2C(=O)N(CC(=O)O)CCN2C(=O)CNC(=O)c2ccc(C(=N)N)cc2)cc1 | 85 nM | 10 | 0.66 µg/min/kg | BT (Cavia porcellus [16]): 660
12 | N=C(N)Nc1ccc(C(=O)NCC(=O)N2CCN(CC(=O)O)C(=O)[C@@H]2CNC(=O)c2ccc(NC(=N)N)cc2)cc1 | 140 nM | <10 | 1 µg/min/kg | BT (Cavia porcellus [12]): 720
13 | N=C(N)NCCCC(=O)NCCC[C@H]1C(=O)N(CC(=O)O)CCN1C(=O)CNC(=O)c1ccc(C(=N)N)cc1 | 88 nM | 21 | 0.47 µg/min/kg | BT (Cavia porcellus [12]): 620
14 | N=C(N)Nc1ccc(C(=O)NCCC[C@H]2C(=O)N(CC(=O)O)CCN2C(=O)CNC(=O)c2ccc(C(=N)N)cc2)cc1 | 19 nM | 16 | 0.087 µg/min/kg | BT (Cavia porcellus [19]): 490; BT (Cavia porcellus [20]): >900
15 | N=C(N)Nc1ccc(C(=O)NCC[C@H]2C(=O)N(CC(=O)O)CCN2C(=O)CNC(=O)c2ccc(C(=N)N)cc2)cc1 | 37 nM | 21 | 0.12 µg/min/kg | BT (Cavia porcellus [21]): 820; BT (Cavia porcellus [22]): 410
16 | COc1ccc(C[C@H](NC(=O)c2ccc(C(=N)N)cc2)C(=O)N2CCN(CC(=O)O)C(=O)[C@@H]2CCCNC(=O)c2ccc(C(=N)N)cc2)cc1 | 23 nM | 10 | 0.021 µg/min/kg | –
17 | N=C(N)c1ccc(C(=O)NCC(=O)N2CCN(CC(=O)O)C(=O)[C@@H]2CCCNC(=O)CCCCN)cc1 | 210 nM | >5 | 0.94 µg/min/kg | BT (Cavia porcellus [23]): 490
18 | COc1ccc(C[C@H](NC(=O)c2ccc(C(=N)N)cc2)C(=O)N2CCN(CC(=O)O)C(=O)[C@@H]2CCCCNC(=O)c2ccc(C(=N)N)cc2)cc1 | 12 nM | <5 | 0.041 µg/min/kg | BT (Cavia porcellus [25]): >900
19 | N=C(N)c1ccc(C(=O)NCC(=O)N2CCN(CC(=O)O)C(=O)[C@@H]2CCCNC(=O)c2ccc(CCN)cc2)cc1 | 81 nM | 11 | 0.56 µg/min/kg | BT (Cavia porcellus [13]): 860; BT (Cavia porcellus [26]): 270
